pPAFAH inh = inhibitors of human plasma PAF acetylhydrolase (pPAFAH). AID 463082. inhibition, % at 3.39 µM. recombinant pPAFAH, FP-rhodamine probe fluorescence polarization. hit rate 1.5% among 330,000. Q13093;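 active = inhibition above the mean inhibition across the screen plus 3 SD, cut at about 25% in these data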;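 also: inhibitors block binding of the rhodamine activity-based probe so polarization drops; 0% = enzyme with DMSO and 100% = wells lacking pPAFAH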
PAFAH1B3 inh = PAFAH1B3 (human) inhibition; Q15102; recombinant PAFAH1B3, FP-rhodamine probe, fluorescence polarization; inhibition, % at 3.39 µM; hit rate 0.28% among 340,000; AID 492972;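 active = inhibition above the screen-wide average of all tested compounds plus 3 SD, cut at about 25% in these data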;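 also: 0% = enzyme with DMSO only and 100% = wells lacking PAFAH1B3 protein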
Target sequence (Q15102 whole entry, looked up): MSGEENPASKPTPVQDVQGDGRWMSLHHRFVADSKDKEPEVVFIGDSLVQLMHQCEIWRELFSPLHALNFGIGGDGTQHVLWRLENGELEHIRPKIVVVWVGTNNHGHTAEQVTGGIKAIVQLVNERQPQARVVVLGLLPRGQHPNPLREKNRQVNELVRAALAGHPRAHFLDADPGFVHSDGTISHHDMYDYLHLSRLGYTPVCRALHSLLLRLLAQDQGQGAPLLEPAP
PAFAH1B2 FP inh = inhibitors of human PAFAH1B2. P68402. recombinant PAFAH1B2, FP-rhodamine activity probe, fluorescence polarization. inhibition, % at 3.39 µM. hit rate 1.2% among 340,000. AID 492953;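 active = inhibition above the mean of all tested compounds plus 3 SD, cut at about 24% in these data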;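 also: 0% = enzyme with DMSO and 100% = wells lacking PAFAH1B2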
Target sequence (P68402 whole entry, looked up): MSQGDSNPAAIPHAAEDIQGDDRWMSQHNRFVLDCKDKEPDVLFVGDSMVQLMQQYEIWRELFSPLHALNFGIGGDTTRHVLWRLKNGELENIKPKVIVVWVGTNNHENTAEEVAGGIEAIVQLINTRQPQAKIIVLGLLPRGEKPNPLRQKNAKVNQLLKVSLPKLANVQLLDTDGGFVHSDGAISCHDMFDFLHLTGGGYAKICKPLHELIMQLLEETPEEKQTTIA
ASAP1 GAP inh = ASAP1 ArfGAP inhibition; Q9ULH1; ASAP1-stimulated ARF1 GTP hydrolysis, GDP FP detection; inhibition, % at 16.5 µM; hit rate 0.19% among 360,000; in the data active = inhibition above about 25%;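 also: 0% = vehicle with enzyme and substrate and 100% = no enzyme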
PAFAH2 inh = inhibitors of human PAFAH2; recombinant PAFAH2, FP-rhodamine activity probe, fluorescence polarization; AID 492956; hit rate 0.99% among 340,000; Q99487; inhibition, % at 3.39 µM;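 active = inhibition above the mean over all tested compounds plus 3 SD, cut at about 30% in these data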;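 also: inhibitors block probe labeling of enzyme so polarization drops; 0% = enzyme with DMSO and 100% = wells lacking PAFAH2 protein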
ARFGAP1 inh = inhibits rat ARF GTPase activating protein 1; Q62848; Arfgap1-stimulated ARF1 GTP hydrolysis, GDP FP detection; inhibition, % at 16.5 µM; hit rate 0.26% among 360,000;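 active = inhibition above a per-plate limit, mean inhibition of low control wells plus 3 SD, cut at about 25% in these data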;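 also: 0% = DMSO wells with enzyme and 100% = wells lacking Arfgap1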
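Repeats: one replicate per compound; assay system: rat Arfgap1 catalytic domain, aa 1-136; times: enzyme reaction 120 min at 25 °C after 20 min preincubation; detection: FP of antibody-bound GDP Alexa 633 tracer, ex 620/em 688 nm; benchmarks: high control wells lacking Arfgap1, low control full reaction with DMSO; reagent: human ARF1(Δ1-17)-GTP substrate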
ARFGAP1 inh conf = confirmation of rat ARFGAP1 inhibitors; shares compounds with ARFGAP1 inh; ARFGAP1-stimulated ARF1 GTP hydrolysis, GDP tracer FP; inhibition, % at 16.5 µM; hit rate 30% among 890;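 active = average inhibition over triplicates above the hit cutoff set in the earlier primary screen, cut at about 25% in these data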;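 also: 0% = Arfgap1 plus ARF1-GTP with DMSO and 100% = wells lacking Arfgap1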
An asterisk follows results filed as active; . = not tested or not shown. This is a sample that favours compounds with a hit; in the whole collection about 2.7% have one here.

SMILES	pPAFAH inh	PAFAH1B3 inh	PAFAH1B2 FP inh	ASAP1 GAP inh	PAFAH2 inh	ARFGAP1 inh	ARFGAP1 inh conf
COC(=O)Nc1nc(-c2ccccc2)c(C(=O)c2ccc(Cl)cc2)s1	2	5	9	17	10	10	.
O=c1c2ccccc2nnn1Cc1ccco1	.	.	.	-8	.	-2	.
Cc1ccccc1Nc1c([N+](=O)[O-])cncc1[N+](=O)[O-]	5	15	-6	2	5	27*	1
COc1cc(NC(=O)c2cc3ccccc3o2)ccc1NC(=O)c1ccco1	5	3	4	-1	1	27*	11
COC(=O)[C@]12C[C@H](CC(=O)N3CCCCC3)C(=O)N(Cc3ccccc3)C1=C[C@H](C(C)(C)C)O[C@@H]2C	.	.	.	8	.	-9	.
COC(=O)C1CCN(C2CN(Cc3cn(Cc4ccc(C(F)(F)F)cc4)nn3)S(=O)(=O)C2)CC1 (stereo not drawn)	.	.	.	-3	.	0	.
CCN(CC)C(=O)CN(c1cccc(C(F)(F)F)c1)S(C)(=O)=O	-3	2	1	7	0	31*	-6
CC(=O)CN1C(=O)NC2(CCCc3ccccc32)C1=O (stereo not drawn)	3	4	1	-5	7	8	.
Nc1ccc2cc3[nH]c4cc(N)ccc4c3nc2c1	.	11	3	11	-7	46*	73*
CC[C@@]1(O)C(=O)OCc2c1cc1n(c2=O)Cc2cc3c(CN(C)C)c(O)ccc3nc2-1	10	0	4	24	8	25*	8
Cn1c(=O)cc(SCC(=O)NCCCN2CCN(c3ccc(F)cc3)CC2)c2ccccc21	3	-8	0	1	2	38*	8
C=CCNc1nc(NCc2ccc(N(C)C)cc2)c2sc(-c3ccccc3)cc2n1	.	.	.	8	.	46*	9
O=c1cc[nH]c2c(Cl)cccc12	-1	3	9	-9	-2	0	.
NS(=O)(=O)c1ccc(NC2(C(=O)O)CCCC2)cc1	3	6	5	8	5	7	.
O=C(COc1ccccc1Cc1ccccc1)Nc1cccc(S(=O)(=O)N2CCOCC2)c1	5	-7	-2	2	-9	-1	.
COc1cccc(C(O)c2nc(/C=C/c3ccc(C(F)(F)F)cc3)cs2)c1 (stereo not drawn)	.	.	.	15	.	8	.
CCN(C(=O)CCc1cn(CC)c2ccccc12)c1ccc(Oc2cccnc2)cc1	.	.	.	-2	.	15	.
CCn1c(C)c(C(C)=O)c(N2CCN(c3ccc(OC)cc3)CC2)nc1=S	7	0	-4	2	9	41*	3
COc1cc(/C=N/Nc2nc3ccccc3s2)ccc1OC(=O)c1ccccc1F	5	19	7	-1	-16	25*	18
CCCCNc1nc2ccccc2n1CC(=O)N1CCc2ccccc2C1	2	-2	4	6	-4	47*	4
CC1(C)CC(=O)C=C(c2ccccc2-c2ccc3c(c2)OCO3)C1=O	.	.	.	-12	.	8	.
Cc1[nH]c2c(C)cccc2c1CC(=O)O	1	7	6	-3	16	6	.
O=C(N/N=C/c1ccc(O)cc1O)c1ccc(CN2C(=O)c3cccc4cccc2c34)cc1	30*	35*	43*	7	39*	27*	80*
COC(=O)c1c(C)nc2ccccc2c1C(=O)O	2	7	-1	-3	-2	0	.
COC(=O)N1C[C@H](OC)[C@H]2C[C@@H]1c1ccccc1O2	.	.	.	0	.	-2	.
N#Cc1c(NC(=O)C2CC(c3c(F)cccc3Cl)=NO2)sc2c1CCC2 (stereo not drawn)	4	6	3	4	7	35*	56*
O=c1cc(CN2CCOCC2)c2ccc(O)c(O)c2o1	8	9	5	12	1	-1	.
COc1cccc(Nc2nc(-c3sc(NC(=O)c4ccccc4)nc3C)cs2)c1	9	11	0	12	-12	26*	15

Assay outcomes: PubChem BioAssay, The Scripps Research Institute Molecular Screening Center
